Experimental data: ChEMBL document CHEMBL5303300, “EUbOPEN Chemogenomics Library - Multiplex” (2023)
Where “and” joins values, the source holds several entries; their conditions need not be identical. Equal values may be shown once.

System: Fibroblast
Assay: Multiplex assay against human fibroblast
Type: toxicity, cell-based
Details: number of replicates 2
How it was run: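 Hoechst33342, BioTracker Green Microtubule Cytoskeleton Dye, MitoTracker Red and Annexin V Alexa Fluor 680 were added to live cells at seeding, and imaging on a CQ1 microscope at 37°C and 5% CO2 followed compound addition. Gating by CellPathfinder machine learning separated cells into Hoechst high-intensity objects or normal cells, then normal cells into healthy, pyknosed or fragmented nuclei, then pyknosed cells into mitotic or apoptotic. Per cents of healthy-nucleus cells are reported for the tubulin, mitochondrial-mass and membrane-permeability phenotypes.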

[1] = 12 h, 1 µM, compound concentration 1 uM
[2] = 12 h, 10 µM, compound concentration 10 uM
[3] = 24 h, 1 µM, compound concentration 1 uM
[4] = 24 h, 10 µM, compound concentration 10 uM
[5] = 48 h, 1 µM, compound concentration 1 uM
[6] = 48 h, 10 µM, compound concentration 10 uM

In the case of Cc1cc(NC(=O)c2cccc(NC(=O)/C=C/CN(C)C)c2)ccc1Nc1nccc(-c2cccnc2)n1, the “Population Apoptotic (%)” value [1] is reported as 39% and 33%, the “Population Fragmented Nuclei (%)” value [1] is reported as 12% and 17% and the “Population Healthy Nuclei (%)” value [1] is reported as 63% and 56%. The “Population Hoechst High Intensity Objects (%)” value [1] was 0%, the “Population Membrane Permeable-Phenotype (%)” value [1] was 9% and 11% and the “Population Mitochondria Different-Phenotype (%)” value [1] was 0% and 1%. For the same compound, the “Population Mitotic Cells (%)” value [1] was 60% and 66%, the “Population Normal (%)” value [1] was 100% and the “Population Pyknosed Nuclei (%)” value [1] was 24% and 25%. The “Population Tubulin-Different-Phenotype (%)” value [1] was 18% and 11%, the “Total Cell Count” value [1] was 190 and 197 and the “Population Apoptotic (%)” value [2] was 48% and 33%. For the same compound, the “Population Fragmented Nuclei (%)” value [2] was 4% and 10%, the “Population Healthy Nuclei (%)” value [2] was 53% and 56% and the “Population Hoechst High Intensity Objects (%)” value [2] was 0%. For the same compound, the “Population Membrane Permeable-Phenotype (%)” value [2] was 7% and 14%, the “Population Mitochondria Different-Phenotype (%)” value [2] was 8% and 2% and the “Population Mitotic Cells (%)” value [2] was 51% and 66%. The “Population Normal (%)” value [2] was 100% and 99%, the “Population Pyknosed Nuclei (%)” value [2] was 41% and 33% and the “Population Tubulin-Different-Phenotype (%)” value [2] was 77% and 50%. For the same compound, the “Total Cell Count” value [2] was 130 and 219, the “Population Apoptotic (%)” value [3] was 47% and 40% and the “Population Fragmented Nuclei (%)” value [3] was 22% and 24%. For the same compound, the “Population Healthy Nuclei (%)” value [3] was 54% and 52%, the “Population Hoechst High Intensity Objects (%)” value [3] was 0% and the “Population Membrane Permeable-Phenotype (%)” value [3] was 5% and 3%. The “Population Mitochondria Different-Phenotype (%)” value [3] was 0% and 2%, the “Population Mitotic Cells (%)” value [3] was 52% and 59% and the “Population Normal (%)” value [3] was 100%. The “Population Pyknosed Nuclei (%)” value [3] was 23%, the “Population Tubulin-Different-Phenotype (%)” value [3] was 21% and 13% and the “Total Cell Count” value [3] was 230 and 222. The “Population Apoptotic (%)” value [4] was 53% and 39%, the “Population Fragmented Nuclei (%)” value [4] was 11% and the “Population Healthy Nuclei (%)” value [4] was 36% and 51%. For the same compound, the “Population Hoechst High Intensity Objects (%)” value [4] was 0%, the “Population Membrane Permeable-Phenotype (%)” value [4] was 6% and 7% and the “Population Mitochondria Different-Phenotype (%)” value [4] was 18% and 13%. The “Population Mitotic Cells (%)” value [4] was 46% and 60%, the “Population Normal (%)” value [4] was 99% and the “Population Pyknosed Nuclei (%)” value [4] was 51% and 36%. For the same compound, the “Population Tubulin-Different-Phenotype (%)” value [4] was 81% and 63%, the “Total Cell Count” value [4] was 118 and 221 and the “Population Apoptotic (%)” value [5] was 68% and 75%. The “Population Fragmented Nuclei (%)” value [5] was 24% and 29%, the “Population Healthy Nuclei (%)” value [5] was 62% and 60% and the “Population Hoechst High Intensity Objects (%)” value [5] was 0%. The “Population Membrane Permeable-Phenotype (%)” value [5] was 6% and 4%, the “Population Mitochondria Different-Phenotype (%)” value [5] was 1% and 0% and the “Population Mitotic Cells (%)” value [5] was 31% and 25%. For the same compound, the “Population Normal (%)” value [5] was 100% and 99%, the “Population Pyknosed Nuclei (%)” value [5] was 13% and 10% and the “Population Tubulin-Different-Phenotype (%)” value [5] was 23% and 29%. The “Total Cell Count” value [5] was 237 and 239, the “Population Apoptotic (%)” value [6] was 82% and 60% and the “Population Fragmented Nuclei (%)” value [6] was 14%. For the same compound, the “Population Healthy Nuclei (%)” value [6] was 30% and 39%, the “Population Hoechst High Intensity Objects (%)” value [6] was 0% and the “Population Membrane Permeable-Phenotype (%)” value [6] was 19% and 12%. For the same compound, the “Population Mitochondria Different-Phenotype (%)” value [6] was 22% and 15%, the “Population Mitotic Cells (%)” value [6] was 17% and 39% and the “Population Normal (%)” value [6] was 100% and 99%. The “Population Pyknosed Nuclei (%)” value [6] was 54% and 45%, the “Population Tubulin-Different-Phenotype (%)” value [6] was 80% and 78% and the “Total Cell Count” value [6] was 117 and 218.

With COc1ccc(NC(=O)c2ccc(-c3ccc(-c4noc(C)n4)cc3C)cc2)cc1OCCN(C)C.Cl the “Population Apoptotic (%)” value [1] was 34% and 50%, the “Population Fragmented Nuclei (%)” value [1] was 23% and 26% and the “Population Healthy Nuclei (%)” value [1] was 60% and 51%. The “Population Hoechst High Intensity Objects (%)” value [1] was 0%, the “Population Mitochondria Different-Phenotype (%)” value [1] was 6% and 5% and the “Population Mitotic Cells (%)” value [1] was 65% and 50%. The “Population Normal (%)” value [1] was 100% and 99%, the “Population Pyknosed Nuclei (%)” value [1] was 15% and 21% and the “Population Tubulin-Different-Phenotype (%)” value [1] was 39% and 56%. The “Total Cell Count” value [1] was 247 and 176, the “Population Fragmented Nuclei (%)” value [2] was 14% and 30% and the “Population Healthy Nuclei (%)” value [2] was 29% and 48%. The “Population Hoechst High Intensity Objects (%)” value [2] was 2% and 0%, the “Population Membrane Permeable-Phenotype (%)” value [2] was 14% and 7% and the “Population Mitochondria Different-Phenotype (%)” value [2] was 29% and 25%. The “Population Normal (%)” value [2] was 97% and 100%, the “Population Pyknosed Nuclei (%)” value [2] was 56% and 20% and the “Population Tubulin-Different-Phenotype (%)” value [2] was 82% and 72%. The “Total Cell Count” value [2] was 117 and 158, the “Population Apoptotic (%)” value [3] was 46% and 65% and the “Population Fragmented Nuclei (%)” value [3] was 32% and 19%. The “Population Healthy Nuclei (%)” value [3] was 58% and 57%, the “Population Hoechst High Intensity Objects (%)” value [3] was 2% and 0% and the “Population Membrane Permeable-Phenotype (%)” value [3] was 4% and 6%. The “Population Mitochondria Different-Phenotype (%)” value [3] was 10% and 9%, the “Population Mitotic Cells (%)” value [3] was 53% and 34% and the “Population Normal (%)” value [3] was 97% and 99%. The “Population Pyknosed Nuclei (%)” value [3] was 9% and 22%, the “Population Tubulin-Different-Phenotype (%)” value [3] was 44% and 59% and the “Total Cell Count” value [3] was 288 and 170. For the same compound, the “Population Apoptotic (%)” value [4] was 94% and 90%, the “Population Fragmented Nuclei (%)” value [4] was 13% and 26% and the “Population Healthy Nuclei (%)” value [4] was 16% and 10%. The “Population Hoechst High Intensity Objects (%)” value [4] was 0%, the “Population Mitochondria Different-Phenotype (%)” value [4] was 38% and 83% and the “Population Mitotic Cells (%)” value [4] was 5% and 9%. For the same compound, the “Population Normal (%)” value [4] was 100%, the “Population Pyknosed Nuclei (%)” value [4] was 69% and 62% and the “Population Tubulin-Different-Phenotype (%)” value [4] was 72% and 66%. The “Total Cell Count” value [4] was 108 and 116, the “Population Apoptotic (%)” value [5] was 86% and 73% and the “Population Fragmented Nuclei (%)” value [5] was 25% and 32%. The “Population Healthy Nuclei (%)” value [5] was 62% and 60%, the “Population Hoechst High Intensity Objects (%)” value [5] was 0% and 1% and the “Population Membrane Permeable-Phenotype (%)” value [5] was 6% and 1%. The “Population Mitochondria Different-Phenotype (%)” value [5] was 6% and 5%, the “Population Mitotic Cells (%)” value [5] was 13% and 26% and the “Population Normal (%)” value [5] was 100% and 98%. The “Population Pyknosed Nuclei (%)” value [5] was 12% and 6%, the “Population Tubulin-Different-Phenotype (%)” value [5] was 36% and 23% and the “Total Cell Count” value [5] was 191 and 281. The “Population Apoptotic (%)” value [6] was 95% and 96%, the “Population Fragmented Nuclei (%)” value [6] was 20% and 25% and the “Population Healthy Nuclei (%)” value [6] was 15% and 7%. For the same compound, the “Population Hoechst High Intensity Objects (%)” value [6] was 0%, the “Population Mitochondria Different-Phenotype (%)” value [6] was 18% and 25% and the “Population Mitotic Cells (%)” value [6] was 4%. The “Population Normal (%)” value [6] was 100%, the “Population Pyknosed Nuclei (%)” value [6] was 63% and 66% and the “Population Tubulin-Different-Phenotype (%)” value [6] was 81% and 87%. The “Total Cell Count” value [6] was 102 and 112.
